# Measured values pooled from the literature.
# Each line is one published result; the experiments were not run side by side.
# Target: Serine/threonine-protein kinase 26 (STK26, Homo sapiens, UniProt Q9P289)
SMILES,effect on,action,method,cell line,concentration,quantity,result
Cn1cc(-c2cc(F)cc(N3CCn4c(cc5c4CCCC5)C3=O)c2CO)cc(Nc2ccc(N3CCN(C4COC4)CC3)cn2)c1=O,enzyme activity,inhibitor,,,0.1 µM,inhibition,14%
Cc1nn(C)cc1-c1nc2c(N3CCN(Cc4ccc(Cl)cc4)CC3)c(Cl)cnc2[nH]1,binding,,competition with immobilised ligand,,1 µM,remaining binding,100%
N#CC1(c2ccccn2)CCN(Cc2cc(C(=O)O)c(=O)n3ccccc23)CC1,cell-free assay,,competition with immobilised ligand,,1 µM,remaining binding,100%
Nc1ncc(-c2nc(N3CCOCC3)nc(N3CCOCC3)n2)c(C(F)F)n1,binding,,competition with immobilised ligand,,10 µM,remaining binding,91%
O=c1[nH]c2ccccc2n1C1CCN(Cc2ccc(-c3[nH]c4cc5ncnc5cc4nc3-c3ccccc3)cc2)CC1,cell-free assay,,,,0.5 µM,remaining signal,102%
Cn1cncc1[C@@](O)(COc1ccc(C#N)cc1-c1ccc(OC(F)(F)F)cc1)c1ccc(C#N)cc1,cell-free assay,,competition with immobilised ligand,,1 µM,remaining binding,99%
CC(C)(C)c1cc(C=C(C#N)C#N)cc(Br)c1O,enzyme activity,inhibitor,,,0.5 µM,remaining activity,95.2%
CCN1CCN(Cc2ccc(NC(=O)c3ccc(C)c(/C=C/c4cnc5[nH]ccc5c4OC)c3)cc2C(F)(F)F)CC1,target engagement in cells,inhibitor,chemoproteomics,A-375,50 nM,inhibition,-14.9%
COc1ncccc1-c1cnn2ccc(N3CCN(C(=O)OC(C)C)CC3)nc12,binding,,competition with immobilised ligand,,1 µM,remaining binding,92%
